# This sample holds only a part of the variants without activity.
# B1: tRNA (parent)
# chain: GUUCCGUUGGCGUAAUGGUAACGCGUCUCCCUCCUAAGGAGAAGACUGCGGGUUCGAGUCCCGUACGGAACG
# Variants of: B1
# Experiment: yeast fitness relative to wild type (ratio to wild type); higher = fitter; tRNA-Arg(CCU), competitive growth, 37 C, YPD
# Procedure, shortened: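 Amplicons of the tRNA-Arg(CCU) gene were sequenced, 100-nucleotide paired-end, from the start population and from each end population of a pooled yeast competition. The competition, in six parallel replicates, lasted 24 hours in YPD at 37°C. Fitness relative to wild type was calculated from changes in genotype frequencies. Genotypes had to have ≥ 100 starting reads, and estimates < 0.5 were set to 0.5.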
row,Variant,yeast fitness
1,GAUCCGUUGGCGUAAUGGUAACGUGUCUCUCUGCUCCGGAGCAGACUGCGGGUUCGAGUCCCGUUCGGAACG [U2A C24U C30U C33G A36C A37C A42C A65U],≤ 0.5
2,GAUCCGUUGGCGUAAUGGUAAUGCGUCUCCCUCCUAAGGAGAAGACUGCGGGUUCAAGUCCCGUACGGAACG [U2A C22U G56A],0.551
3,GAUCCGUUGGCGUAAUGGUAACGCGUCUUCCUCCUAGGGAGAAGACUGCGGGUUCGAGUCCCGUACGGAACG [U2A C29U A37G],≤ 0.5
4,GAUCCGUUGGGGUAAUGGCAACGCGUCUCCCUCCUAAGGAGAAGACUGCGGGUUCGAGUUCCGUACGGAACG [U2A C11G U19C C60U],≤ 0.5
5,GAUCGGUUGGCGUAAUGGUAACGCAUCUCCCUCCUAAGGAGAAGACUGCGGGUUCGAGUCCCGUAUGGAACG [U2A C5G G25A C66U],0.532
6,GAUCCGUUGGCGUAAUGGUAACGGGUCUCCCUCCUAAGGAGAAGACUGCGGGUUCGAGUCCCGUACGGAACG [U2A C24G],0.643
7,GAUCCGUUGGCGUAAUGGUAAAGCGUCUCCCUCCUAAGGCGAAGAGUGCGGGUUCGAGAUGCGUACGGAACG [U2A C22A A40C C46G U59A C60U C61G],≤ 0.5
8,GAUCCGUUGGCGUAAUGGUAACGCGUCUCCCUCCUAAGGAGAAGACUGCGGGUUCGGGUCCCGUACGGAACG [U2A A57G],0.897
9,GAUCCGUUGGCGUCAUGGUAACGCGUCUCCCUCAUAAGGAGAAGACUGUGGGUUUGAGUCCCGUACGGCACG [U2A A14C C34A C49U C55U A69C],≤ 0.5
10,GAUCCGUUGGUGUAAUAGUAACGCGUCUGCGUCCUACGGAGAAGACUGCGGGUUCGAGUCCCGUAAGGAACG [U2A C11U G17A C29G C31G A37C C66A],≤ 0.5
11,GAUCCGUUGGCGUAAUGGUAACGCGUCUACCUCCUAAGGAGAAGUCUGCGGGUUCGAGUCCCGUACGCAACG [U2A C29A A45U G68C],≤ 0.5
12,GAUCAGUUGGCGUAAUGGUAACGCGUCUCCCUCCUAAGGAGAAGACUGCGGGUUCGAGUCCCGGACGGACCG [U2A C5A U64G A70C],≤ 0.5
13,GAUCCGUUGGCGUAAUGGUAACGCGUCUACCUCCUAAGGAGACGACUGCGGGUUCGAGUCCCGUACGGAACG [U2A C29A A43C],≤ 0.5
14,GAUCCGUUGGCGUAAUGGUAACGGGUCCCCCUCCUAAGGUGAAGACUGCGGGUUCGAGUCCCGUACGGAACG [U2A C24G U28C A40U],≤ 0.5
15,GAUCGGUUGGCGUAAUGGUAACGCGUCUCCCUCCUAAGGGGAAGCCUGCGGGUUCGAGUCCCGUACGGAACG [U2A C5G A40G A45C],≤ 0.5
16,GAUCCGUUGGCGUAAUGGUAACGCGUCUCCCUCCUAAGGUGAAGACUGCGGGUUCGAGUCCCGUACGGAACG [U2A A40U],0.796
17,GAUCCGUUGGCGUAAUGGUAGCGCGUCUCCCUCCUAAGGAGAAGACUGCGGGUUCGAGUCCCGUACGGAACG [U2A A21G],1.04
18,GAUCCGUUGGCGUAAUGGUAACGCGUCUCCCUCCUAAGGAGAAGACUGCGGGUUCGUGUCCCGUUCGGAACG [U2A A57U A65U],≤ 0.5
19,GAUACGUUGGCAUAAUGGUAACGCGUCUCCCUUCUAAGAAGAAGACUGCGGGUUCGAGUCCCGAACGGACCG [U2A C4A G12A C33U G39A U64A A70C],≤ 0.5

row,Variant,yeast fitness
1,GAUCUGUUGGCGUAAUGGUAACGCGUCUCCCUCCUAAGGAGAAGACUGCGGGUUCGAGUCCCGUACGGCACG [U2A C5U A69C],0.687
2,GAUCCGUUGGUGUAAUGCUAACGCGUCUCCUUCCUAAGGAGGAGACUGCGGGUUCGAGUCCUGUACGGAACG [U2A C11U G18C C31U A42G C62U],≤ 0.5
3,GAUUCGUUGCCGUAAUGGUAACGCGUCUCCCUCCUAAGGAGAAGACUGCGGGUUCGAGUCCCGUACGGAACG [U2A C4U G10C],0.522
4,GAUCCGUUGGCGUAAUGGUACCGCGUCUUCCUCCUAAGGAGAAGACUGCGGGUUCGAGUCCCGUACGGAACG [U2A A21C C29U],≤ 0.5
5,GAUCCGUUGGCGUAAUGGUUACGCGUCUCCCUCCUAAGGAGAAGCCUGCGGGUUCGAGUCCCGUACGGAACG [U2A A20U A45C],0.728
6,GAUCCGUUGGCGUAAUGGUAAUGCGUCUCCCUCCUAAGGCGAAGACUGCGGGUUCGACUCCCGUAUGGAACG [U2A C22U A40C G58C C66U],≤ 0.5
7,GAUCCGUUGGCGUACUGGUAACGCGUCUCCCUCCUAAGGAGAAGACUGCGGGUUCGACUCCCGCACGGAACG [U2A A15C G58C U64C],0.53
8,GAUCCGUUGGCGUAAUGGUAGCGCGUCUCCCUUCUAAGGAGAAGACUGCGCGUUCGAGUCCCGUACGGAACG [U2A A21G C33U G51C],≤ 0.5
9,GAUCCGUUGGCGUAAUGGUAACGCGUCUCACUCCUAAGGAGAAGACUGCGGGUUCGAGUCCCCUACGGAACG [U2A C30A G63C],≤ 0.5
10,GAUCCGUUGGCGUAAUGGUACCGCGUCUUCCUCCUAAGGAGAAGACUGCGGGUUCGCGUCCCGUACGGAACG [U2A A21C C29U A57C],0.583
11,GAUCCGUUGGCGUAAUGGUCACGCGUCUCCCUGCUAAGGAGAAGAUUGCGGGUUCGAGUCCCGUACGGAACG [U2A A20C C33G C46U],≤ 0.5
12,GAUCCGUUGGCGUAAUGGUAACGUGUCUCCGUCCUAAGGAGAAAACUGCGGGUUCGAGUCCCGUACGGAACG [U2A C24U C31G G44A],≤ 0.5
13,GAUCCGUUGGCGUCAUGGUAACGCGUCUCCCUCCUACGGAGAAGACUGCGGGUUCGAGUCCCGUACGGAACG [U2A A14C A37C],≤ 0.5
14,GAUCCGUUGGCGUAAUGGUACAGCGUCUUCCUCCUAAGGAGAAGACUGGGGGUUCGAGUCCCGUACGGAACG [U2A A21C C22A C29U C49G],≤ 0.5
15,GAUACGUUGGCGUAAUGGUAACGCGUCUCCCUCCUAAGGAGAAGACUGCGGGUUCGAGUCCCGUACGGAACG [U2A C4A],0.914
16,GAUCUGUGGGCGUAAUGGUGACGCGUCUCCCUCAUAAGGAGAAGACUGCGGGUUCGAGUCCCGUACGGAACG [U2A C5U U8G A20G C34A],≤ 0.5
17,GAUCCGUUGGCGUAAUGGUUACGCGUCUCCCUCUUAAGGAGAAGACUGCGAGUUCGAGUCCCGUACGGAACG [U2A A20U C34U G51A],≤ 0.5
18,GAUCCGUUGGCGUAAUGGUAACGGGUCUCCUUGCUAAGGAGCUGACUGCGGGUUCGAGUCCCGUACGGAACG [U2A C24G C31U C33G A42C A43U],0.651
19,GAUCCGUUGGCGUAAUGGUACCGCGUCUUCCUCCUAAGGAGAAGACUGCGGGUUCCAGUCCCGUACGGAACG [U2A A21C C29U G56C],≤ 0.5
